Results pooled from the literature.
Compare with care: the assays were run in different laboratories.
Target: Serine/threonine-protein kinase Nek2 (NEK2, Homo sapiens, UniProt P51955)
Residues used in one study (P51955 1-445): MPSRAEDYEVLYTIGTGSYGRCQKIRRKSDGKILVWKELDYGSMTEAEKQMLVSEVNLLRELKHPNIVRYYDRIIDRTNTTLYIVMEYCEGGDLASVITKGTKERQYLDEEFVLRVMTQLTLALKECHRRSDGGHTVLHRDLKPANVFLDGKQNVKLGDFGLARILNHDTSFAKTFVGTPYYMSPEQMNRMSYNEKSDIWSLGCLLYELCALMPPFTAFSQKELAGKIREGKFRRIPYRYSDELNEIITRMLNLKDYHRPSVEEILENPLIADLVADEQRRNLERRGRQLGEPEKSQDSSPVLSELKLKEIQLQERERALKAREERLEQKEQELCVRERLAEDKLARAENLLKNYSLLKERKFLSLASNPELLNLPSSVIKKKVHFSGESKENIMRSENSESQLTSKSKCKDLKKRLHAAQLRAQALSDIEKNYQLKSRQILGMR

SMILES	effect on	action	method	concentration	measurement	result
Cn1cncc1[C@](O)(COc1ccc(C#N)cc1-c1ccc(OC(F)(F)F)cc1)c1ccc(C#N)cc1	cell-free assay	–	competition with immobilised ligand	1 µM	remaining binding	100%
COc1cc(Nc2ncc(F)c(Nc3ccc4c(n3)NC(=O)C(C)(C)O4)n2)cc(OC)c1OC	binding	–	competition with immobilised ligand	10 µM	inhibition	83%
Cn1cc(-c2cc(F)cc(N3CCn4c(cc5c4CCCC5)C3=O)c2CO)cc(Nc2ccc(N3CCN(C4COC4)CC3)cn2)c1=O	enzyme activity	inhibitor	–	0.1 µM	inhibition	10%
O=c1[nH]c2ccccc2n1C1CCN(Cc2ccc(-c3[nH]c4cc5ncnc5cc4nc3-c3ccccc3)cc2)CC1	cell-free assay	–	–	0.5 µM	remaining signal	96.8%
C#Cc1n[nH]c2c(-c3cn(C(C)c4ccccn4)c(=O)[nH]c3=O)cc(F)cc12 (stereo not drawn)	enzyme activity	inhibitor	–	1 µM	inhibition	-4.6%
N#CC1(c2ccccn2)CCN(Cc2cc(C(=O)O)c(=O)n3ccccc23)CC1	cell-free assay	–	competition with immobilised ligand	1 µM	remaining binding	100%
CC(C)(C)c1cc(C=C(C#N)C#N)cc(Br)c1O	enzyme activity	inhibitor	–	0.5 µM	remaining activity	96%
Nc1ncc(-c2nc(N3CCOCC3)nc(N3CCOCC3)n2)c(C(F)F)n1	binding	–	competition with immobilised ligand	10 µM	remaining binding	87%
Cn1cc(-c2cccc(N3CCc4c(sc5c4CC(C)(C)C5)C3=O)c2CO)cc(Nc2ccncn2)c1=O	enzyme activity	inhibitor	–	1 µM	inhibition	4%
Cc1nn(C)cc1-c1nc2c(N3CCN(Cc4ccc(Cl)cc4)CC3)c(Cl)cnc2[nH]1	binding	–	competition with immobilised ligand	1 µM	remaining binding	100%
C#Cc1n[nH]c2c(-c3cn([C@@H](C)c4ccccc4)c(=O)[nH]c3=O)cc(F)cc12	enzyme activity	inhibitor	–	0.1 µM	inhibition	0.5%
COc1ncccc1-c1cnn2ccc(N3CCN(C(=O)OC(C)C)CC3)nc12	binding	–	competition with immobilised ligand	1 µM	remaining binding	86%
